Article PMC11399684 (Saudi Pharmaceutical Journal : SPJ, 2024)

How the values were obtained:
[1] = Plasma pharmacokinetic study; type: in vivo, male Wistar rats; settings: drug delivered by MPG2 (MPG2ER), intraperitoneal
How it was run: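 Male Wistar rats (200 ± 50 g), fasted, got a single intraperitoneal dose of the dendrimer formulation at 10 mg/kg drug equivalent in 5 % v/v DMSO, with 4 rats per time point. Retro-orbital blood (0.5 ml) was drawn at 0.5–96 h and centrifuged for 10 min at 12000 rpm, 4 °C. Plasma underwent single-step protein precipitation and HPLC at 254 nm. Parameters came from non-compartmental analysis.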

[2] = Tissue distribution study; type: in vivo, male Wistar rats; settings: for AUCtol / AUMC / Cl: after MPG2ER 10 mg/kg i.p.; for Cmax / MRT / Tmax / half-life: male, Wistar, rat, ip, 10 mg/kg
How it was run: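 Male Wistar rats (200 ± 50 g), fasted, were dosed intraperitoneally with the formulation at 10 mg/kg drug equivalent in 5 % v/v DMSO, with 4 rats per time point. At 0.5, 1, 2, 4, 6, 12, 24, 48, 72 and 96 h, rats were killed by cervical dislocation. Excised tissues were homogenised, protein-precipitated in a single step and assayed for drug by HPLC.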

## O=C1Nc2ccc(Cl)cc2[C@@](C#CC2CC2)(C(F)(F)F)O1 [EFV, efavirenz]
[1]
  Duration of sustained release in plasma: up to 96 hrs
[2]; Brain
  AUCtol: 124±1.660 (μg/mL)*hr
  AUMC: 3245±73.69 (μg/mL)*hr
  Cl: 0.08064±0.001 (μg/kg)/((μg/mL)/hr
[2]; Heart
  AUCtol: 132.1±1.150 (μg/mL)*hr
  AUMC: 4027 ±87.53 (μg/mL)*hr
  Cl: 0.07601±0.003 (μg/kg)/((μg/mL)/hr
[2]; Kidney
  AUCtol: 121.2±0.164 (μg/mL)*hr
  AUMC: 3190±6.976 (μg/mL)*hr
  Cl: 0.08248±0.001 (μg/kg)/((μg/mL)/hr
[2]; Liver
  AUCtol: 97.88±1.146 (μg/mL)*hr
  AUMC: 2959±32.860 (μg/mL)*hr
  Cl: 0.1075±0.008 (μg/kg)/((μg/mL)/hr
[2]; Lymph Node
  AUCtol: 96.33±0.190 (μg/mL)*hr
  AUMC: 3143±75.49 (μg/mL)*hr
  Cl: 0.1038±0.002 (μg/kg)/((μg/mL)/hr
[2]; Spleen
  AUCtol: 88±2.205 (μg/mL)*hr
  AUMC: 2799±81.109 (μg/mL)*hr
  Cl: 0.1156±0.002 (μg/kg)/((μg/mL)/hr
[2]; brain
  Cmax: 6653 ± 35 ng/mL
  MRT: 26.2 ± 0.284 h
  Tmax: 6 h
  half-life: 811.8 ± 5.28 min
[2]; heart
  Cmax: 4674 ± 25 ng/mL
  MRT: 30.3 ± 1.28 h
  Tmax: 6 h
  half-life: 1160 ± 35.9 min
[2]; kidney
  Cmax: 5342 ± 20 ng/mL
  MRT: 27.3 ± 1.02 h
  Tmax: 6 h
  half-life: 1051.2 ± 0.762 min
[2]; liver
  Cmax: 5980 ± 83 ng/mL
  MRT: 30.7 ± 0.384 h
  Tmax: 6 h
  half-life: 1010 ± 65.3 min
[2]; lymph node
  Cmax: 3440 ± 48 ng/mL
  MRT: 32.63 ± 0.113 h
  Tmax: 6 h
  half-life: 1260 ± 3.24 min
[2]; spleen
  Cmax: 4580 ± 69 ng/mL
  MRT: 32.1 ± 1.65 h
  Tmax: 6 h
  half-life: 1320 ± 15 min

## CC(C)c1nc(CN(C)C(=O)N[C@H](C(=O)N[C@@H](Cc2ccccc2)C[C@H](O)[C@H](Cc2ccccc2)NC(=O)OCc2cncs2)C(C)C)cs1 [RTV, ritonavir]
[1]
  Duration of sustained release in plasma: ≤ 72 h
[2]; Brain
  AUCtol: 9.25±2.074 (μg/mL)*hr
  AUMC: 97.42± 68.213 (μg/mL)*hr
  Cl: 0.270± 0.008 (μg/kg)/((μg/mL)/hr
[2]; Heart
  AUCtol: 18.34±1.190 (μg/mL)*hr
  AUMC: 285.923± 47.303 (μg/mL)*hr
  Cl: 0.136± 0.032 (μg/kg)/((μg/mL)/hr
[2]; Kidney
  AUCtol: 29.27±1.620 (μg/mL)*hr
  AUMC: 641.30± 73.625 (μg/mL)*hr
  Cl: 0.087± 0.036 (μg/kg)/((μg/mL)/hr
[2]; Liver
  AUCtol: 14.51±2.024 (μg/mL)*hr
  AUMC: 240.78± 26.201 (μg/mL)*hr
  Cl: 0.172± 0.012 (μg/kg)/((μg/mL)/hr
[2]; Lymph Node
  AUCtol: 25.07±1.305 (μg/mL)*hr
  AUMC: 421.67± 81.067 (μg/mL)*hr
  Cl: 0.085± 0.007 (μg/kg)/((μg/mL)/hr
[2]; Spleen
  AUCtol: 25.82±0.934 (μg/mL)*hr
  AUMC: 464.21± 27.094 (μg/mL)*hr
  Cl: 0.091± 0.043 (μg/kg)/((μg/mL)/hr
[2]; brain
  Cmax: 790 ± 32 ng/mL
  MRT: 10.5 ± 1 h
  Tmax: 4 h
  half-life: 400 ± 47.5 min
[2]; heart
  Cmax: 2400 ± 15 ng/mL
  MRT: 15.6 ± 1.93 h
  Tmax: 4 h
  half-life: 803 ± 27 min
[2]; kidney
  Cmax: 2490 ± 55 ng/mL
  MRT: 21.9 ± 0.761 h
  Tmax: 4 h
  half-life: 880 ± 39.1 min
[2]; liver
  Cmax: 2890 ± 21 ng/mL
  MRT: 16.6 ± 0.272 h
  Tmax: 4 h
  half-life: 653 ± 19.5 min
[2]; lymph node
  Cmax: 2030 ± 42 ng/mL
  MRT: 16.3 ± 0.937 h
  Tmax: 4 h
  half-life: 776 ± 65.5 min
[2]; spleen
  Cmax: 2130 ± 24 ng/mL
  MRT: 18 ± 1 h
  Tmax: 4 h
  half-life: 782 ± 61.5 min
